# From PubChem BioAssay
# In the library only some 3.7% were active in any assay of this set; here they are far more common.
# GASC-1 inh: blocks human GASC-1 demethylase activity | inhibition, % at 2.35 µM | GST-JMJD2C(1-420) H3K9me3 demethylation, DELFIA europium | 0.069% of 330,000 active | AID 2099;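 active = more than half of a compound's replicate wells show inhibition beyond 50%, single wells judged on their own value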;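 note: signal counts dimethyl H3K9 product captured on neutravidin plate; 0% = median of DMSO wells and 100% = 0.3 times that DMSO median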
# SR-BI DiI-HDL act: activators of SR-BI mediated HDL lipid uptake | CHO ldlA[mSR-BI] cells, DiI-HDL uptake fluorescence, 3 h; 100 = double the neutral-control signal | activation, % at 12.5 µM | 0.096% of 320,000 active | AID 504775;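 active = mean replicate activation of at least 60% and every replicate at or above 60%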;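 note: 0% = median plate neutral-control signal and 100% = twice that signal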
#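 Assay system: LDL receptor-deficient CHO ldlA cells overexpressing murine SR-BI / Medium: BSA-supplemented, HEPES-buffered Ham's F12, pH 7.4 / Probe or stimulus: DiI-labelled HDL at 10 µg/mL final / Timing: compound with DiI-HDL co-incubation, 3 h at 37 °C / Technique: bottom-read cell fluorescence after medium removal, ex 550/em 595 nm / Measure: HDL uptake via cellular fluorescence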
# GAA850 FXN act: increases GAA850 frataxin promoter reporter activity. HEK293 lucGAA850 FXN promoter luciferase reporter, 24 h; percent of 10 µM SAHA response. activation, % at 6 µM. 0.56% of 360,000 active;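 active = activation above the average of all compounds screened plus 3 SD, cutoff fixed separately per campaign, cut at about 7.5% in these data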;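 note: 0% = DMSO wells and 100% = 10 µM SAHA wells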
# SR-BI DiI inh: blocks mouse SR-BI lipid uptake from DiI-HDL | ldlA[mSR-BI] CHO cells, DiI-HDL uptake fluorescence, 3 h | inhibition, % at 12.5 µM | 0.96% of 320,000 active | Q61009;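 active = mean replicate inhibition of at least 70% and a set share of replicates each scoring 70 or more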;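 note: 0% = median of neutral control wells and 100% = median of positive control wells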
# AHR activator: human AHR activation. P35869. AHR-responsive luciferase reporter cells, luminescence. activation, % at 5 µM. 2.5% of 320,000 active. AID 2796; in the data active = activation above about 47%;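 note: 0% = vehicle wells and 100% = reference agonist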
# GAA30 FXN cntr: activates GAA30 frataxin promoter, counter-screen for GAA850 activators. shares compounds with GAA850 FXN act. HEK293 lucGAA30 FXN promoter luciferase, 24 h; DMSO = 0%, 5 µM ipriflavone = 100%. activation, % at 6 µM. 66% of 1,900 active. AID 588350;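 active = mean activation above the mean of solvent-only control wells plus 3 SD, cut at about 22% in these data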;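 note: counterscreen of GAA850 promoter hits where activity marks nonselective or luminescence artifacts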
# FXN GAA850 conf: confirmation of GAA850 frataxin (FXN) promoter activators; shares compounds with GAA850 FXN act; HEK293 lucGAA850 FXN promoter luciferase reporter, 24 h; 100% = activation by SAHA; activation, % at 6 µM; 86% of 1,900 active;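 active = mean activation above a set limit taken from the primary screen, cut at about 8% in these data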;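 note: 0% = DMSO wells and 100% = 10 µM SAHA wells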
# Starred values were filed as active, the others as inactive; x = no result shown.
SMILES,GASC-1 inh,SR-BI DiI-HDL act,GAA850 FXN act,SR-BI DiI inh,AHR activator,GAA30 FXN cntr,FXN GAA850 conf
COC(=O)C[C@]1(C(=O)OC)CN(C#N)N(c2ccc(Cl)cc2)C12c1ccccc1-c1ccccc12,4,-42,-15,42,-7,x,x
COc1ccc2c(c1)c(C(=O)C(C)N1CCCCC1)c(C)n2C (stereo not given),-4,2,1,-2,0,x,x
O=c1cccc2n1CC1CC2CN(c2nc(N3CCCCC3)nc(N3CCCCC3)n2)C1 (stereo not given),12,19,11*,-19,2,32*,12*
CC1CN(O)C2CCc3c(no[n+]3[O-])C12O (stereo not given),17,7,0,-7,2,x,x
COC(=O)[C@@H]1[C@@H](C(=O)OC)C2(c3ccccc3-c3ccccc32)N(c2ccc(Cl)cc2)N1C#N,4,-57,13*,57,-1,-96,-19
CN(C)c1ccc(N=Cc2c(O)n(CCC3=CCCCC3)c(=O)[nH]c2=O)cc1,10,-5,25*,5,4,2,6
